Results from ChEMBL document CHEMBL1799922, “Synthesis and antimycobacterial activity of prodrugs of indeno[2,1-c]quinoline derivatives” (Eur J Med Chem, 2011).
Converted amounts (≈) assume the structure as drawn.

Test system: not listed separately
Experiment: Selectivity index, ratio CC50 for human U937 cells to MIC for Mycobacterium tuberculosis H37Rv ATCC 27294
Format: functional, U-937
Settings: not given

| SMILES | Selectivity Index |
| --- | --- |
| CC(C)(C)OC(=O)NC(Cc1ccccc1)C(=O)O/N=C1\c2ccccc2-c2c1c(N1CCN(c3ccccn3)CC1)nc1ccc(Br)cc21 (centres undefined) | >12 |
| CCCCCCCCC(=O)O/N=C1\c2ccccc2-c2c1c(-n1ccnc1)nc1ccc(Br)cc21 | >102 |
| CCCCCCC(=O)O/N=C1\c2ccccc2-c2c1c(-n1ccnc1)nc1ccc(Br)cc21 | >111 |
| CCCC(=O)O/N=C1\c2ccccc2-c2c1c(-n1ccnc1)nc1ccc(Br)cc21 | >200 |

Test system: not listed separately
Experiment: Cytotoxicity against human U937 cells assessed as cell viability at 10 ug/ml after 72 hrs by MTT assay
Format: cell-based, U-937
Settings: read-out: Activity
Summary of the method: (§1)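 U937 human monocytic cells plated at 1 × 10^5 cells/mL and allowed to adhere for 1 h at 37 °C in 5% CO2. Non-adherent cells were washed off with RPMI 1640. Adherent cells were exposed to compound in triplicate, with medium alone as the live control and 3% Tween 20 as the dead control. MTT (5 mg/mL in PBS) was then added for 3 h at 37 °C. Formazan was dissolved in 0.4 M HCl/isopropanol and absorbance read at 600 nm. Results are expressed as % cell viability.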

| SMILES | viability at 72 h, 10 ug/ml |
| --- | --- |
| CC(C)(C)OC(=O)NC(Cc1ccccc1)C(=O)O/N=C1\c2ccccc2-c2c1c(N1CCN(c3ccccn3)CC1)nc1ccc(Br)cc21 (centres undefined) | 71% |
| CCCCCCCCC(=O)O/N=C1\c2ccccc2-c2c1c(-n1ccnc1)nc1ccc(Br)cc21 | 77% |
| CCCCCCC(=O)O/N=C1\c2ccccc2-c2c1c(-n1ccnc1)nc1ccc(Br)cc21 | 67% |
| CCCC(=O)O/N=C1\c2ccccc2-c2c1c(-n1ccnc1)nc1ccc(Br)cc21 | 69% |

Test system: not listed separately
Experiment: Octanol-water partition coefficient, log P of the compound at pH 7.4 at room temperature by UV spectrophotometric analysis
Format: physicochemical
Settings: not given
Summary of the method: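 Shake-flask method at room temperature: 1-octanol and phosphate buffer (pH 7.4) were pre-saturated by shaking for 24 h. Compound at 10^-4 M in equal volumes of both phases was shaken vigorously for 1 h, left to stand 15 min, then centrifuged 10 min at 10,000 rpm. UV absorbance of each phase was read at 280 nm against blanks, and P was taken as the octanol/water absorbance ratio.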

| SMILES | logD |
| --- | --- |
| CC(C)(C)OC(=O)NC(Cc1ccccc1)C(=O)O/N=C1\c2ccccc2-c2c1c(N1CCN(c3ccccn3)CC1)nc1ccc(Br)cc21 (centres undefined) | 1.2 |
| CCCCCCCCC(=O)O/N=C1\c2ccccc2-c2c1c(-n1ccnc1)nc1ccc(Br)cc21 | 1.9 |
| CCCCCCC(=O)O/N=C1\c2ccccc2-c2c1c(-n1ccnc1)nc1ccc(Br)cc21 | 1.5 |
| CCCC(=O)O/N=C1\c2ccccc2-c2c1c(-n1ccnc1)nc1ccc(Br)cc21 | 1.5 |

Test system: not listed separately
Experiment: Half life in human blood serum by LC-MS analysis
Format: ADME, cell-free, Plasma
Settings: not given
Summary of the method: (§2)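 Enzymatic hydrolysis: 1 mg prodrug dissolved in 1 mL ethanol, then 200 µL preheated human blood serum diluted to 80% with 0.16 M phosphate buffer (pH 7.4) was added. Samples were kept at 37 °C (24 h) and centrifuged 10 min at 10,000 rpm. Remaining prodrug in the supernatant was monitored by TLC and LC-MS. t1/2 is the time to 50% hydrolysis.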

| SMILES | half-life |
| --- | --- |
| CC(C)(C)OC(=O)NC(Cc1ccccc1)C(=O)O/N=C1\c2ccccc2-c2c1c(N1CCN(c3ccccn3)CC1)nc1ccc(Br)cc21 (centres undefined) | 432 h |
| CCCCCCCCC(=O)O/N=C1\c2ccccc2-c2c1c(-n1ccnc1)nc1ccc(Br)cc21 | 72 h |
| CCCCCCC(=O)O/N=C1\c2ccccc2-c2c1c(-n1ccnc1)nc1ccc(Br)cc21 | 192 h |
| CCCC(=O)O/N=C1\c2ccccc2-c2c1c(-n1ccnc1)nc1ccc(Br)cc21 | 96 h |

Test system: not listed separately
Experiment: Half life in 10% aqueous ammonia buffer at pH 8 assessed as hydrolysis to 2-bromo-6-(1H-imidazol-1-yl)-7H-indeno[2,1-c]quinolin-7-one oxime at 37 degC by LC-MS analysis
Format: physicochemical
Settings: not given
Summary of the method: (§3)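 Chemical hydrolysis: 1 mg prodrug dissolved in 1 mL of 10% aqueous ammonia in methanol (pH 8) and held in a thermostatted water bath at 37 °C, up to 24 h. Conversion to the parent oxime was followed by TLC and LC-MS. t1/2 is the time to 50% hydrolysis.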

| SMILES | half-life |
| --- | --- |
| CC(C)(C)OC(=O)NC(Cc1ccccc1)C(=O)O/N=C1\c2ccccc2-c2c1c(N1CCN(c3ccccn3)CC1)nc1ccc(Br)cc21 (centres undefined) | 72 h |
| CCCCCCCCC(=O)O/N=C1\c2ccccc2-c2c1c(-n1ccnc1)nc1ccc(Br)cc21 | 24 h |
| CCCCCCC(=O)O/N=C1\c2ccccc2-c2c1c(-n1ccnc1)nc1ccc(Br)cc21 | 48 h |
| CCCC(=O)O/N=C1\c2ccccc2-c2c1c(-n1ccnc1)nc1ccc(Br)cc21 | 36 h |

Test system: not listed separately
Experiment: Cytotoxicity against human U937 cells assessed as cell viability at 5 ug/ml after 72 hrs by MTT assay
Format: cell-based, U-937
Settings: read-out: Activity
Summary of the method: as §1

| SMILES | viability at 72 h, 5 ug/ml |
| --- | --- |
| CC(C)(C)OC(=O)NC(Cc1ccccc1)C(=O)O/N=C1\c2ccccc2-c2c1c(N1CCN(c3ccccn3)CC1)nc1ccc(Br)cc21 (centres undefined) | 87% |
| CCCCCCCCC(=O)O/N=C1\c2ccccc2-c2c1c(-n1ccnc1)nc1ccc(Br)cc21 | 85% |
| CCCCCCC(=O)O/N=C1\c2ccccc2-c2c1c(-n1ccnc1)nc1ccc(Br)cc21 | 80% |
| CCCC(=O)O/N=C1\c2ccccc2-c2c1c(-n1ccnc1)nc1ccc(Br)cc21 | 88% |

Test system: not listed separately
Experiment: Cytotoxicity against human U937 cells assessed as cell viability at 20 ug/ml after 72 hrs by MTT assay
Format: cell-based, U-937
Settings: read-out: Activity
Summary of the method: as §1

| SMILES | viability at 72 h, 20 ug/ml |
| --- | --- |
| CC(C)(C)OC(=O)NC(Cc1ccccc1)C(=O)O/N=C1\c2ccccc2-c2c1c(N1CCN(c3ccccn3)CC1)nc1ccc(Br)cc21 (centres undefined) | 73% |
| CCCCCCCCC(=O)O/N=C1\c2ccccc2-c2c1c(-n1ccnc1)nc1ccc(Br)cc21 | 72% |
| CCCCCCC(=O)O/N=C1\c2ccccc2-c2c1c(-n1ccnc1)nc1ccc(Br)cc21 | 60% |
| CCCC(=O)O/N=C1\c2ccccc2-c2c1c(-n1ccnc1)nc1ccc(Br)cc21 | 70% |

Test system: not listed separately
Experiment: Cytotoxicity against human U937 cells assessed as cell viability at 1.25 ug/ml after 72 hrs by MTT assay
Format: cell-based, U-937
Settings: read-out: Activity
Summary of the method: as §1

| SMILES | viability at 72 h, 1.25 ug/ml |
| --- | --- |
| CC(C)(C)OC(=O)NC(Cc1ccccc1)C(=O)O/N=C1\c2ccccc2-c2c1c(N1CCN(c3ccccn3)CC1)nc1ccc(Br)cc21 (centres undefined) | 87% |
| CCCCCCCCC(=O)O/N=C1\c2ccccc2-c2c1c(-n1ccnc1)nc1ccc(Br)cc21 | 87% |
| CCCCCCC(=O)O/N=C1\c2ccccc2-c2c1c(-n1ccnc1)nc1ccc(Br)cc21 | 85% |
| CCCC(=O)O/N=C1\c2ccccc2-c2c1c(-n1ccnc1)nc1ccc(Br)cc21 | 85% |

Test system: not listed separately
Experiment: Stability of the compound in 10% aqueous ammonia buffer at pH 8 assessed as hydrolysis to 2-bromo-6-(1H-imidazol-1-yl)-7H-indeno[2,1-c]quinolin-7-one oxime at 1 mg at 37 degC by LC-MS analysis
Format: physicochemical
Parameters: scale not given: the % may be the effect or the level left
Settings: not given
Summary of the method: as §3

| SMILES | Activity |
| --- | --- |
| CC(C)(C)OC(=O)NC(Cc1ccccc1)C(=O)O/N=C1\c2ccccc2-c2c1c(N1CCN(c3ccccn3)CC1)nc1ccc(Br)cc21 (centres undefined) | 98% |
| CCCCCCCCC(=O)O/N=C1\c2ccccc2-c2c1c(-n1ccnc1)nc1ccc(Br)cc21 | 95% |
| CCCCCCC(=O)O/N=C1\c2ccccc2-c2c1c(-n1ccnc1)nc1ccc(Br)cc21 | 95% |
| CCCC(=O)O/N=C1\c2ccccc2-c2c1c(-n1ccnc1)nc1ccc(Br)cc21 | 95% |

Test system: Mycobacterium tuberculosis
Experiment: Antimicrobial activity against Mycobacterium tuberculosis H37Rv ATCC 27294 after 16 to 24 hrs by microplate alamar blue assay
Format: functional
Settings: not given
Summary of the method: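 M. tuberculosis H37Rv inoculum 2×10^5 cfu/mL (100 µL) added to twofold dilutions in Middlebrook 7H12 medium; final test range 128 µM to 0.5 µM from 12.8 mM DMSO stocks. Incubated 37 °C; day 7 Tween 80 plus Alamar Blue added, further 16-24 h at 37 °C. Fluorescence ex 530/em 590 nm; MIC = lowest concentration giving >90% fluorescence reduction versus replicate bacteria-only controls. Rifampin, isoniazid controls.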

| SMILES | MIC |
| --- | --- |
| CC(C)(C)OC(=O)NC(Cc1ccccc1)C(=O)O/N=C1\c2ccccc2-c2c1c(N1CCN(c3ccccn3)CC1)nc1ccc(Br)cc21 (centres undefined) | 3.47 µg/mL (≈ 4.73 µM) |
| CCCCCCCCC(=O)O/N=C1\c2ccccc2-c2c1c(-n1ccnc1)nc1ccc(Br)cc21 | 0.39 µg/mL (≈ 0.734 µM) |
| CCCCCCC(=O)O/N=C1\c2ccccc2-c2c1c(-n1ccnc1)nc1ccc(Br)cc21 | 0.36 µg/mL (≈ 0.715 µM) |
| CCCC(=O)O/N=C1\c2ccccc2-c2c1c(-n1ccnc1)nc1ccc(Br)cc21 | < 0.2 µg/mL |

Test system: Serum
Experiment: Stability of the compound in 80% human blood serum assessed as hydrolysis to 2-bromo-6-(1H-imidazol-1-yl)-7H-indeno[2,1-c]quinolin-7-one oxime at 1 mg after 24 hrs at 37 degC by LC-MS analysis
Format: ADME, cell-free
Parameters: scale not given: the % may be the effect or the level left
Settings: not given
Summary of the method: as §2

| SMILES | Activity |
| --- | --- |
| CC(C)(C)OC(=O)NC(Cc1ccccc1)C(=O)O/N=C1\c2ccccc2-c2c1c(N1CCN(c3ccccn3)CC1)nc1ccc(Br)cc21 (centres undefined) | 70% |
| CCCCCCCCC(=O)O/N=C1\c2ccccc2-c2c1c(-n1ccnc1)nc1ccc(Br)cc21 | 95% |
| CCCCCCC(=O)O/N=C1\c2ccccc2-c2c1c(-n1ccnc1)nc1ccc(Br)cc21 | 85% |
| CCCC(=O)O/N=C1\c2ccccc2-c2c1c(-n1ccnc1)nc1ccc(Br)cc21 | 90% |
